Data as given in publication PMC10100262 (Chemmedchem, 2022).

Tests used:
Determination of log D = format: physicochemical; details: pH 7.4
Outline: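 68Ga-labeled peptide conjugate, molar activity adjusted to 1 GBq/μmol, 0.7–1 MBq per test. Partitioned between 1-octanol and 0.05 M phosphate buffer pH 7.4 by vigorous shaking for 2 min. Phases separated by centrifugation; equal aliquots of each phase γ-counted. Run thrice, each in triplicate.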

[1] = format: in vitro ADME; details: pooled human serum, 37 °C; activity in precipitated serum protein pellet
Outline: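 68Ga-labeled peptide conjugate (20–25 MBq; molar activity set to 1 GBq/μmol) incubated in pooled human serum at 37 °C. Samples taken at 15-min intervals into an equal volume of ice-cold ethanol, held 1 min on ice and centrifuged 90 s. Activity measured in pellet and supernatant; supernatant analyzed by radio-HPLC. Three experiments per radioligand.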

SMILES	logD (Determination of log D; 1‐octanol/phosphate buffer)	protein‐associated activity (protein‐bound activity fraction) [1]	logD (Determination of log D)
C[C@@H](O)[C@H](NC(=O)[C@@H]1CSSC[C@H](NC(=O)[C@@H](Cc2ccccc2)NC(=O)CN2CCN(CC(=O)O)CCN(CC(=O)O)CCN(CC(=O)O)CC2)C(=O)N[C@@H](Cc2ccc(O)cc2)C(=O)N[C@H](Cc2c[nH]c3ccccc23)C(=O)N[C@@H](CCCCN)C(=O)N[C@@H]([C@@H](C)O)C(=O)N1)C(=O)O [[^68Ga]Ga‐8, metal not drawn]	-4.09 ± 0.07	19.7±2.2%	
C[C@@H](O)[C@H](NC(=O)[C@@H]1CSSC[C@H](NC(=O)[C@@H](Cc2ccccc2)NC(=O)CCC(C(=O)O)N2CCN(CC(=O)O)CCN(CC(=O)O)CCN(CC(=O)O)CC2)C(=O)N[C@@H](Cc2ccc(O)cc2)C(=O)N[C@H](Cc2c[nH]c3ccccc23)C(=O)N[C@@H](CCCCN)C(=O)N[C@@H]([C@@H](C)O)C(=O)N1)C(=O)O (some centres unmarked) [[^68Ga]Ga‐9, metal not drawn]		29.0±3.5%	-4.11 ± 0.11
C[C@@H](O)[C@H](NC(=O)[C@@H]1CSSC[C@H](NC(=O)[C@@H](Cc2ccccc2)NC(=O)CC[C@H](C(=O)O)N2CCN(CC(=O)O)CCN(CC(=O)O)CC2)C(=O)N[C@@H](Cc2ccc(O)cc2)C(=O)N[C@H](Cc2c[nH]c3ccccc23)C(=O)N[C@@H](CCCCN)C(=O)N[C@@H]([C@@H](C)O)C(=O)N1)C(=O)O [[^68Ga]Ga‐10, metal not drawn]	-3.72 ± 0.02	16.9±3.5%	
C[C@@H](O)[C@H](NC(=O)[C@@H]1CSSC[C@H](NC(=O)[C@@H](Cc2ccccc2)NC(=O)CCC(C(=O)O)N2CCN3CCN(CCN(CC(=O)O)CC3)CC2)C(=O)N[C@@H](Cc2ccc(O)cc2)C(=O)N[C@H](Cc2c[nH]c3ccccc23)C(=O)N[C@@H](CCCCN)C(=O)N[C@@H]([C@@H](C)O)C(=O)N1)C(=O)O (some centres unmarked) [[^68Ga]Ga‐11, metal not drawn]		15.7±3.6%	-3.02 ± 0.08
